Assay results from ChEMBL document CHEMBL4261589, “Structure-based design of allosteric calpain-1 inhibitors populating a novel bioactivity space” (Eur J Med Chem, 2018).
The source made the active and inactive calls. The calls are words filed in the database; no cut-off is given here.

Legend:
[1] = target: T1, Calpain-1 catalytic subunit (Sus scrofa, UniProt P35750); test: Inhibition of full length porcine Calpain-1 complex using (H2NeK(-FAM)-EVYGMMK(DABCYL)eOH) substrate by FRET assay
T1 sequence (P35750 whole entry): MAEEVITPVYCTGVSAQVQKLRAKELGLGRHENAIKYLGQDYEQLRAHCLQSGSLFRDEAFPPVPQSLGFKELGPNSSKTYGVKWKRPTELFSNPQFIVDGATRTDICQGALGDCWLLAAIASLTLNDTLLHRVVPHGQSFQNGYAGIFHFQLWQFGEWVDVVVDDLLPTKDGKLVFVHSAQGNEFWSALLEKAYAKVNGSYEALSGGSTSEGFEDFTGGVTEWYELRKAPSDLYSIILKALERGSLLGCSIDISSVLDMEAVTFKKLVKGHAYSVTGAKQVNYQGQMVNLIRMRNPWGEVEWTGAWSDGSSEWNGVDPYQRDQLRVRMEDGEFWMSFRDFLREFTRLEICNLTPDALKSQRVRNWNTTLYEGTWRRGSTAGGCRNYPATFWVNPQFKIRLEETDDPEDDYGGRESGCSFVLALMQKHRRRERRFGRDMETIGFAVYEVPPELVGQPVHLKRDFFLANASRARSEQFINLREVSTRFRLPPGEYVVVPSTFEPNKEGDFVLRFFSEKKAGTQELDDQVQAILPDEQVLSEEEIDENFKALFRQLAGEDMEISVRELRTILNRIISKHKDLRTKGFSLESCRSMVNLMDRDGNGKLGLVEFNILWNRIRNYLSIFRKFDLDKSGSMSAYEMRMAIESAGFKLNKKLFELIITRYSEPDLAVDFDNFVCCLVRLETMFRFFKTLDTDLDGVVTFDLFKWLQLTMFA
Outline: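 Purified porcine calpain-1 (25 nM) with 1 µM FAM/DABCYL α-spectrin peptide, cleaved at Tyr-Gly, in 10 mM HEPES, 10 mM DTT, 0.5 mM EDTA, 0.1% BSA, pH 6.8, at 37 °C. Compounds (5 nM–200 µM, from DMSO stock) were added before starting with 5 mM CaCl2. Fluorescence read at ex 490/em 520 nm. DMSO-alone controls were run. IC50 given as mean ± SD of three independent experiments.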

[2] = target: Calpain-1 catalytic subunit (Homo sapiens) (UniProt P07384); test: Inhibition of human Calpain-1 active site domain using (H2NeK(-FAM)-EVYGMMK(DABCYL)eOH) substrate by FRET assay
[3] = target: Calpain small subunit 1 (Homo sapiens) (UniProt P04632); test: Binding affinity to human Calpain-1 PEF(S) domain at 0.5 to 500 uM expressed in Escherichia coli BL21-CodonPlus (DE3) RP cells incubated for 5 mins by TNS displacement assay
Calpain small subunit 1 (Homo sapiens), sequence (P04632 whole entry, looked up): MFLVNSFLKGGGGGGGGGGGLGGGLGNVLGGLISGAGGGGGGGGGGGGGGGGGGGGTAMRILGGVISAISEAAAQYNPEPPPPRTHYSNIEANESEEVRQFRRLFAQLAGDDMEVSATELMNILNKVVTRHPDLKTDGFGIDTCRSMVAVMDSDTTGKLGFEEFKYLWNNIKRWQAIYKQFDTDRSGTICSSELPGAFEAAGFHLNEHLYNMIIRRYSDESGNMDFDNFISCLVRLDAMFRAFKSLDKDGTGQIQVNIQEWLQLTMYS

Row | Compound | IC50 ([1]; read-out: IC50) [µM] | IC50 ([2]; read-out: IC50) [µM] | Activity [3] | IC50 [1] | IC50 [2]
1 | O=C(O)c1cc(NS(=O)(=O)c2ccc(F)cc2)cnc1N1CCCCCC1 | > 100 | 41.1 | Active | – | –
2 | COCCOc1nc(-c2cccc(C(F)(F)F)c2)n(-c2ccc(NC(=O)C(C)C)cc2)n1 | – | – | – | Not Active | Not Active
3 | O=C(CSc1nnc2ccc(-c3ccccn3)nn12)Nc1cccc(C(F)(F)F)c1 | 29.7 | – | – | – | Not Active
4 | O=C1CCCN1c1cccc(NS(=O)(=O)c2cccc(C(F)(F)F)c2)c1 | – | – | inactive | Not Active | Not Active
5 | CC(C)(C)NC(=O)c1ccc(Oc2cc(F)c(CC(=O)O)cc2Cl)c(NS(=O)(=O)c2ccc(C3CC3)cc2Cl)c1 [VIDUPIPRANT] | 7.5 | > 100 | Active | – | –
6 | FC(F)(F)c1cccc(CSc2nnc3ccc(-c4ccccn4)nn23)c1 | – | – | – | Not Active | Not Active
7 | COCCOc1nc(-c2ccc(OC)cc2)n(-c2cccc(NC(=O)c3ccc(C)c(C(F)(F)F)c3)c2)n1 | – | – | – | Not Active | Not Active
8 | O=C(O)/C(S)=C/c1ccc(I)cc1 | 19.3 | 17.8 | Active | – | –
9 | FC(F)(F)c1ccc(CSc2nnc3ccc(-c4ccccn4)nn23)cc1 | 20.5 | – | – | – | Not Active
10 | NC(=O)c1cccc(NS(=O)(=O)c2cccc(C(F)(F)F)c2)c1 | – | – | Active | Not Active | Not Active
11 | O=C(NC1CCC(O)CC1)c1ccc(S(=O)(=O)Nc2cccc(C(F)(F)F)c2)cc1 (stereo not drawn) | – | – | Active | Not Active | Not Active
